Holding throughout (format): cell-based
Assay [1] addresses T1, Adenosine receptor A1 (Homo sapiens) (UniProt P30542).
T1 sequence (whole entry): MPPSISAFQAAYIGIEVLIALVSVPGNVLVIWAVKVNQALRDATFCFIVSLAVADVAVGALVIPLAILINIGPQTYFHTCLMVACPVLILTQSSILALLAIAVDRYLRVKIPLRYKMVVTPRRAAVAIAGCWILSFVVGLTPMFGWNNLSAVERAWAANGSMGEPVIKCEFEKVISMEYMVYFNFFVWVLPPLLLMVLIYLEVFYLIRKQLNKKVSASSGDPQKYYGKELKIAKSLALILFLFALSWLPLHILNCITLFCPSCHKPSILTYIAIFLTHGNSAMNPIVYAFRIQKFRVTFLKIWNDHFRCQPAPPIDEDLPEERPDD
Briefly: Displacement of [3H]DPCPX from human A1 receptor expressed in CHO-A1 cells at 10 uM incubated for 60 mins by scintillation counting method based radioligand competitive binding assay. In a few lines:
(§1)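 CHO-A1 membranes, 15 μg protein, in 20 mM Hepes, 100 mM NaCl, 10 mM MgCl2, 2 UI/ml adenosine deaminase, pH 7.4. Radioligand 2 nM [3H]DPCPX; nonspecific binding with 10 μM (R)-PIA. Incubated 25 °C for 60 min, filtered, counted, in duplicate. Screen at 10 μM; compounds >80% inhibition tested at 6 concentrations (10 nM–100 μM), Ki by Cheng-Prusoff.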

Assay [2] has as its target T2, Adenosine receptor A2a (Homo sapiens, UniProt P29274). The experiment in a line: Displacement of [3H]ZM241385 from human A2A receptor expressed in HeLa-A2A cells at 10 uM incubated for 30 mins by scintillation counting method based radioligand competitive binding assay. The procedure, abridged: (§2)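 Uses HeLa-A2A membranes, 10 µg protein, buffer 50 mM Tris-HCl, 1 mM EDTA, 10 mM MgCl2, 2 UI/mL adenosine deaminase, pH 7.4. 3 nM [3H]ZM241385; nonspecific with 50 µM NECA. 30 min at 25 °C, GF/C filtration, duplicate wells. Screened at 10 μM; if >80% inhibition, 6 concentrations 10 nM–100 μM, Ki by Cheng-Prusoff.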
(In a radioligand displacement assay an active substance lowers the binding of a labelled ligand.)

Assay [3] deals with T3, Adenosine receptor A2b (Homo sapiens) (UniProt P29275).
T3 sequence (whole entry): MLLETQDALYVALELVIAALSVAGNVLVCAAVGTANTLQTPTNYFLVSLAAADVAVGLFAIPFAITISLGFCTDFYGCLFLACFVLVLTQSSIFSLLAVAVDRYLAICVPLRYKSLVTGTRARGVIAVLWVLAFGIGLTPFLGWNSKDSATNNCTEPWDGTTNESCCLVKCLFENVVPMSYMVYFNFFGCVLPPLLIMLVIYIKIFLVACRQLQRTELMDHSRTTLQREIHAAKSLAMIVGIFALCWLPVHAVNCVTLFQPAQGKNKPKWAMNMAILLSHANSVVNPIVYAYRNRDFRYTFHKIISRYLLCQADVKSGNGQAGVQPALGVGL
The experiment in a line: Displacement of [3H]DPCPX from human A2B receptor expressed in HEK-293-A2B cells at 10 uM incubated for 30 mins by scintillation counting method based radioligand competitive binding assay. In a few lines:
(§3)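 HEK-293-A2B membranes, 18 μg protein, in 50 mM Tris-HCl, 1 mM EDTA, 10 mM MgCl2, 0.1 mM benzamidine, 10 µg/mL bacitracin, 2 UI/mL adenosine deaminase, pH 6.5. Tracer 35 nM [3H]DPCPX; 400 μM NECA defines nonspecific binding. 25 °C for 30 min, GF/C filtration, duplicates. Single-point 10 μM screen, then 6-point curves (10 nM–100 μM), Cheng-Prusoff Ki.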

For assay [4], the target named is T4, Adenosine receptor A3 (Homo sapiens) (UniProt P0DMS8).
T4 sequence (whole entry): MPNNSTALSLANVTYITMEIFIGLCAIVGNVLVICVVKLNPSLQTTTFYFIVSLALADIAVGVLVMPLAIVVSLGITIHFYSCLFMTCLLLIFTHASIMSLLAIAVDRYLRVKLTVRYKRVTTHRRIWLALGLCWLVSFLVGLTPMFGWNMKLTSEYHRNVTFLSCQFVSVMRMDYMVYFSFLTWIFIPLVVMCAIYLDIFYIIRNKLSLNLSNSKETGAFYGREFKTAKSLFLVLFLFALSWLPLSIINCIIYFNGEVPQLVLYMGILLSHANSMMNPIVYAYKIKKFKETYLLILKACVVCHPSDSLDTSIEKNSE
Briefly: Displacement of [3H]NECA from human A3 receptor expressed in HeLa-A3 cells at 10 uM incubated for 180 mins by scintillation counting method based radioligand competitive binding assay. In a few lines: (§4)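 Membranes of HeLa-A3 cells (90 μg protein) in 50 mM Tris-HCl, 1 mM EDTA, 5 mM MgCl2, 2 UI/mL adenosine deaminase, pH 7.4, with 30 nM [3H]NECA. Nonspecific: 100 μM (R)-PIA. 180 min at 25 °C, GF/B filtration, triplicates, scintillation counting. 10 μM single-point inhibition; >80% actives run at 6 concentrations (10 nM–100 μM), pKi via Cheng-Prusoff.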

The next assay addresses T5, Adenosine receptor A3 (Homo sapiens, UniProt P0DMS8).
T5 sequence (P0DMS8 whole entry): T4 sequence (whole entry)
Briefly: Displacement of [3H]NECA from human A3 receptor expressed in HeLa-A3 cells incubated for 180 mins by scintillation counting method based radioligand competitive binding assay. The procedure, abridged: as §4

A further assay addresses T6, Adenosine receptor A1 (Homo sapiens, UniProt P30542).
T6 sequence (P30542 whole entry): T1 sequence (whole entry)
Briefly: Displacement of [3H]DPCPX from human A1 receptor expressed in CHO-A1 cells incubated for 60 mins by scintillation counting method based radioligand competitive binding assay. In a few lines: as §1

Assay [5] deals with T2, Adenosine receptor A2a. Briefly: Displacement of [3H]ZM241385 from human A2A receptor expressed in HeLa-A2A cells incubated for 30 mins by scintillation counting method based radioligand competitive binding assay. In a few lines:
as §2

Another assay concerns the target T7, Adenosine receptor A2b (Homo sapiens, UniProt P29275).
T7 sequence (P29275 whole entry): T3 sequence (whole entry)
The experiment in a line: Displacement of [3H]DPCPX from human A2B receptor expressed in HEK-293-A2B cells incubated for 30 mins by scintillation counting method based radioligand competitive binding assay. In a few lines: as §3

Structures are written as SMILES.

T2 sequence (P29274 whole entry): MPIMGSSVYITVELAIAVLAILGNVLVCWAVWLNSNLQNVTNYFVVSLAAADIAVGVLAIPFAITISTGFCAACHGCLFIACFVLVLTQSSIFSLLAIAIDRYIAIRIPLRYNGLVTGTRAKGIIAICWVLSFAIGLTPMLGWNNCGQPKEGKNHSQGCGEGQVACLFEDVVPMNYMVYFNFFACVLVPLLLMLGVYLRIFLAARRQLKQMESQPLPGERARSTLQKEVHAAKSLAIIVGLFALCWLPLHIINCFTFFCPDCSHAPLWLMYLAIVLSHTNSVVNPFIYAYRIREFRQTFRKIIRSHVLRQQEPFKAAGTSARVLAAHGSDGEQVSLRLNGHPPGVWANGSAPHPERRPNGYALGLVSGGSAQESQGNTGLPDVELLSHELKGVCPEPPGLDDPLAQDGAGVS

As usually defined, the inhibition is the drop in the measured response relative to a control, in per cent. Low values mean a response near the control, high ones a response far below the control. A word on the Ki: it is a measure of affinity in units of concentration, obtained from inhibition or displacement. Low values mean higher affinity, high ones lower affinity. As to `Clc1ccc(Cl)c(-c2nc(N3CCCCC3)c3nc[nH]c3n2)c1`, the inhibition in assay [1] was 1.4%; at Adenosine receptor A2a [2], 21%; in assay [3], 12.1%; in assay [4] it was above 80%. At Adenosine receptor A3, this compound had a Ki of 200 nM.
Turning to `CN1CCN(c2nc(-c3ccc(Cl)c(Cl)c3)nc3[nH]cnc23)CC1`, the inhibition in assay [1] is above 80%; on Adenosine receptor A2a [2], 12%; in assay [3], 24.1%; in assay [4], above 80%. Further, the Ki is 631 nM at Adenosine receptor A1 and 39.8 nM on Adenosine receptor A3.
For `CN1CCN(c2nc(-c3cccc(Cl)c3)nc3c2ncn3C)CC1`, the inhibition in assay [1] amounted to 45.7%; at Adenosine receptor A2a [2] it was 21%; in assay [3], 19.2%; in assay [4] it was 38.3%.
As to `CN1CCN(c2nc(-c3ccccc3O)nc3c2ncn3C)CC1`, the inhibition in assay [1] is above 80%; at Adenosine receptor A2a [2], 59.6%; in assay [3], 36%; in assay [4], 15.3%. The compound also showed a Ki on Adenosine receptor A1 of 631 nM.
Take `CN1CCN(c2nc(-c3ccc(Cl)cc3)nc3[nH]cnc23)CC1`: the inhibition in assay [1] is above 80%; on Adenosine receptor A2a [2] it was 15.9%; in assay [3], 6.2%; in assay [4], above 80%. The Ki on Adenosine receptor A1 was 398 nM; on Adenosine receptor A3 it was 39.8 nM.
Take `Oc1ccc(-c2nc(N3CCCCC3)c3nc[nH]c3n2)cc1`: the inhibition (in assay [1]; at Adenosine receptor A2a [2]; in assay [3]; in assay [4]) was above 80% throughout. The inhibition constant (Ki) on Adenosine receptor A1 is 10 nM; on Adenosine receptor A2a [5], 100 nM; on Adenosine receptor A2b, 79.4 nM; at Adenosine receptor A3, 39.8 nM.
Consider `Cn1cnc2c(N3CCCCC3)nc(-c3cccc(O)c3)nc21`, for which the inhibition in assay [1] was 78.5%; on Adenosine receptor A2a [2] it was 54.8%; in assay [3] it was 29.3%; in assay [4] it was 49.1%.
In the case of `Clc1cccc(-c2nc(N3CCCCC3)c3nc[nH]c3n2)c1`, the inhibition in assay [1] is above 80%; at Adenosine receptor A2a [2] it was 43.5%; in assay [3] it was above 80%; in assay [4], above 80%. The Ki on Adenosine receptor A1 is 50.1 nM; on Adenosine receptor A2b, 1000 nM; at Adenosine receptor A3, 39.8 nM.
Turning to `Cn1cnc2c(N3CCCCC3)nc(-c3ccccc3Cl)nc21`, the inhibition in assay [1] was found to be 35.2%; at Adenosine receptor A2a [2], 36.4%; in assay [3] it was 32.7%; in assay [4], 2.1%.
With `CN1CCN(c2nc(-c3ccc(Cl)c(C(F)(F)F)c3)nc3[nH]cnc23)CC1`, the inhibition in assay [1] is 52.4%; on Adenosine receptor A2a [2], 32%; in assay [3] it was 25.1%; in assay [4] it was above 80%. Besides, the Ki on Adenosine receptor A3 is 794 nM.
As to `CN1CCN(c2nc(-c3ccc(Cl)c(Cl)c3)nc3c2ncn3C)CC1`, the inhibition in assay [1] was 65.2%; on Adenosine receptor A2a [2], 25%; in assay [3] it was 28.3%; in assay [4] it was 35.3%.
Consider `Cn1cnc2c(N3CCCCC3)nc(-c3ccccc3O)nc21`, for which the inhibition in assay [1] was determined as 50.5%; on Adenosine receptor A2a [2], 74.8%; in assay [3], 30.2%; in assay [4] it was 20%.
In the case of `Clc1ccc(-c2nc(N3CCCCC3)c3nc[nH]c3n2)cc1Cl`, the inhibition in assay [1] was 24.1%; at Adenosine receptor A2a [2] it was 7%; in assay [3] it was 0.7%; in assay [4], above 80%. The same compound gave a Ki at Adenosine receptor A3 of 79.4 nM.
Regarding `CN1CCN(c2nc(-c3cc(Cl)ccc3Cl)nc3[nH]cnc23)CC1`, the inhibition in assay [1] is above 80%; at Adenosine receptor A2a [2], 9.1%; in assay [3], 13%; in assay [4], above 80%. For the same compound, the Ki was 2510 nM on Adenosine receptor A1 and 251 nM at Adenosine receptor A3.
As to `Cn1cnc2c(N3CCCCC3)nc(-c3cccc(O)c3O)nc21`, the inhibition in assay [1] was found to be 17.2%; at Adenosine receptor A2a [2], 24.1%; in assay [3] it was 26%; in assay [4] it was 33.7%.
Regarding `CN1CCN(c2nc(-c3cccc(O)c3)nc3c2ncn3C)CC1`, the inhibition in assay [1] was determined as 27.1%; on Adenosine receptor A2a [2], 4.2%; in assay [3], 47.8%; in assay [4], 63.8%.
As for `CN1CCN(c2nc(-c3ccc(O)cc3)nc3[nH]cnc23)CC1`, the inhibition in assay [1] is above 80%; on Adenosine receptor A2a [2] it was 37%; in assay [3] it was 53%; in assay [4] it was 48%. The compound further had a Ki on Adenosine receptor A1 of 398 nM.
For the compound `CN1CCN(c2nc(-c3cccc(O)c3)nc3[nH]cnc23)CC1`, the inhibition is above 80% in assay [1], 1% on Adenosine receptor A2a [2], 27% in assay [3] and above 80% in assay [4]. For the same compound, the Ki at Adenosine receptor A1 was 158 nM; on Adenosine receptor A3, 501 nM.
As for `Cn1cnc2c(N3CCCCC3)nc(-c3cccc(Cl)c3)nc21`, the inhibition was 22.4% in assay [1], 17% at Adenosine receptor A2a [2], 24.2% in assay [3] and 6.1% in assay [4].
For the compound `CN1CCN(c2nc(-c3cccc(Cl)c3)nc3[nH]cnc23)CC1`, the inhibition in assay [1] is above 80%; on Adenosine receptor A2a [2] it was 52.7%; in assay [3], 29.9%; in assay [4], above 80%. Moreover, the Ki is 79.4 nM at Adenosine receptor A1 and 100 nM at Adenosine receptor A3.
Regarding `Cn1cnc2c(N3CCCCC3)nc(-c3cc(Cl)ccc3Cl)nc21`, the inhibition turned out to be 13.2% in assay [1], 2.4% at Adenosine receptor A2a [2], 31% in assay [3] and 5.4% in assay [4].
As to `CN1CCN(c2ncnc3[nH]cnc23)CC1`, the inhibition in assay [1] is 9.2%; at Adenosine receptor A2a [2], 19.1%; in assay [3], 14%; in assay [4] it was 26.9%.

The values above are taken from ChEMBL document CHEMBL4385637, “2-Aryladenine derivatives as a potent scaffold for A1, A3 and dual A1/A3 adenosine receptor antagonists: Synthesis and structure-activity relationships” (Bioorg Med Chem, 2019).
